# Assay results taken from ChEMBL document CHEMBL1122583, “Structure-activity relationships among DNA gyrase inhibitors. Synthesis and biological evaluation of 1,2-dihydro-4, 4-dimethyl-1-oxo-2-naphthalenecarboxylic acids as 1-carba bioisosteres of oxolinic acid” (1984).
# Legend:
# [1] = test system: Mycolicibacterium smegmatis; experiment: In vitro antifungal activity against Mycobacterium smegmatis (ATCC 607); type: functional
# [2] = test system: Salmonella enterica subsp. enterica serovar Gallinarum; experiment: In vitro antifungal activity against Salmonella gallinarum (ATCC 9184); type: functional
# Nucleic Acid = experiment: In vitro DNA gyrase inhibition activity; type: nucleic-acid assay
# Summary of the method: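 DNA gyrase holoenzyme, purified using a heparin-Sepharose affinity column in place of the DEAE-cellulose step. Supercoiling of relaxed ColE1 plasmid was run on 1% agarose horizontal gels. Relaxed and supercoiled bands were quantified by densitometry of photographic negatives. Because inhibition is noncompetitive, Ki was taken as the concentration giving 50% inhibition of supercoil band formation.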
# Staphylococcus aureus = experiment: In vitro antifungal activity against Staphylococcus aureus (ATCC 13709); type: functional
# Candida albicans = experiment: In vitro antifungal activity against Candida albicans (ATCC 10231); type: functional
# Escherichia coli = experiment: In vitro antifungal activity against Escherichia coli (ATCC 9637); type: functional
# Klebsiella pneumoniae = experiment: In vitro antifungal activity against Klebsiella pneumoniae AD (ATCC 10031); type: functional
Compound,MIC [1],MIC [2],Ki (concentration giving 50% inhibition of gyrase supercoiling) (Nucleic Acid),MIC (Staphylococcus aureus),MIC (Candida albicans),MIC (Escherichia coli),MIC (Klebsiella pneumoniae)
CC1(C)C=C(C(=O)O)C(=O)c2ccc3c(c21)OCC3,> 100 µg/mL,> 100 µg/mL,300 µg/mL,> 100 µg/mL,> 100 µg/mL,> 100 µg/mL,> 100 µg/mL
CC1(C)C=C(C(=O)O)C(=O)c2cc3c(cc21)OCO3,500 µg/mL,500 µg/mL,300 µg/mL,500 µg/mL,> 500 µg/mL,> 500 µg/mL,> 500 µg/mL
CC1(C)C=C(C(=O)O)C(=O)c2cc3c(cc21)CCO3,500 µg/mL,500 µg/mL,300 µg/mL,500 µg/mL,> 500 µg/mL,> 500 µg/mL,> 500 µg/mL
CCn1cc(C(=O)O)c(=O)c2cc3c(cc21)OCO3 [OXOLINIC ACID],50 µg/mL,0.78 µg/mL,–,3.13 µg/mL,> 100 µg/mL,0.78 µg/mL,< 0.1 µg/mL
COc1cc2c(cc1OC)C(C)(C)C=C(C(=O)O)C2=O,> 100 µg/mL,> 100 µg/mL,> 1000 µg/mL,> 100 µg/mL,> 100 µg/mL,> 100 µg/mL,> 100 µg/mL
CC1(C)C=C(C(=O)O)C(=O)c2ccccc21,50 µg/mL,50 µg/mL,2000 µg/mL,6.25 µg/mL,> 250 µg/mL,> 250 µg/mL,> 250 µg/mL
CCn1cc(C(=O)O)c(=O)c2ccc(C)nc21 [NALIDIXIC ACID],> 100 µg/mL,12.5 µg/mL,–,100 µg/mL,> 100 µg/mL,12.5 µg/mL,3.13 µg/mL
